Experimental data reported in ChEMBL document CHEMBL1153988 (J Med Chem, 2009).
The source made the active and inactive calls. The calls are words filed in the database; no cut-off is given here.

Assays:
Mus musculus [1] = experiment: Anticonvulsant activity in CF1 albino mouse assessed as protection against scMet-induced seizures at 100 mg/kg, ip after 4 hrs; assay type: functional, organism-based; parameters: dose 100 mg/kg
Summary of the method: (§1)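 Adult male CF no. 1 albino mice (18-25 g) dosed intraperitoneally with compound suspended in 0.5% methylcellulose (0.01 mL/g). Convulsant challenge given subcutaneously as a 0.85% pentylenetetrazol solution in 0.9% saline. Read-out is animals protected over animals tested, with neurotoxicity scored in parallel.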

Mus musculus [2] = experiment: Neurotoxicity in CF1 albino mouse assessed as minimal motor impairment at 60 mg/kg, ip; assay type: toxicity, organism-based; parameters: dose 60 mg/kg, route intraperitoneal; conditions: in vivo
Summary of the method: (§2)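 Male CF no. 1 albino mice (18-25 g) received a single ip dose as a suspension in 0.5% methylcellulose. The read-out was the number of animals showing neurotoxicity (minimal motor impairment) over the number tested.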

Rattus norvegicus [3] = experiment: Anticonvulsant activity in albino Sprague-Dawley rat assessed as protection against scMet-induced seizures at 50 mg/kg, po after 1 hr; assay type: functional
Summary of the method: (§3)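 Male Sprague-Dawley albino rats (100-150 g) were given the compound orally as a suspension in 0.5% methylcellulose. Seizures were induced by subcutaneous pentylenetetrazol, dissolved in 0.9% saline as a 2.82% solution. The read-out was animals protected over animals tested.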

Mus musculus [4] = experiment: Anticonvulsant activity in ip dosed CF1 albino mouse assessed as protection against 32 mA current-induced seizure by 6Hz psychomotor seizure test; assay type: functional
Summary of the method: (§4)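 In the 6 Hz psychomotor seizure test, male CF no. 1 albino mice (18-25 g) received the compound ip in 0.5% methylcellulose. Stimulation was at 32 or 44 mA. Doses were varied to give 3-4 points between 0% and 100% protection, and ED50 with 95% confidence interval came from probit analysis.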

Mus musculus [5] = experiment: Neurotoxicity in CF1 albino mouse at 30 mg/kg, ip after 4 hrs; assay type: toxicity, organism-based; parameters: dose 30 mg/kg, route intraperitoneal; conditions: in vivo; summary of the method: as §2
Mus musculus [6] = experiment: Teratogenic effect in VPA-induced SWV mouse assessed as number of fetuses with neural tube deffects at 502 mg/kg, ip administered on morning of day 8 of gestation; assay type: toxicity, organism-based; parameters: dose 502 mg/kg, route intraperitoneal; conditions: in vivo
Summary of the method: (§5)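 Inbred SWV mouse strain highly susceptible to VPA-induced neural tube defects. Each dam received a single ip injection on gestation day 8.5, dosed within 1.8-4.2 mmol/kg, against a control of 25% aqueous Cremophor EL. Groups were compared with the control, and with the matched VPA sodium-salt dose, by Fisher's exact test (p < 0.05).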

Rattus norvegicus [7] = experiment: Anticonvulsant activity in albino Sprague-Dawley rat assessed as protection against scMet-induced seizures at 50 mg/kg, po after 2 hrs; assay type: functional; summary of the method: as §3
Rattus norvegicus [8] = experiment: Anticonvulsant activity in po dosed albino Sprague-Dawley rat assessed as protection against maximal electroshock-induced seizures; assay type: functional
Mus musculus [9] = experiment: Anticonvulsant activity in CF1 albino mouse assessed as protection against scMet-induced seizures at 100 mg/kg, ip; assay type: functional, organism-based; parameters: dose 100 mg/kg; summary of the method: as §1
Rattus norvegicus [10] = experiment: Anticonvulsant activity in albino Sprague-Dawley rat assessed as protection against pilocarpine-induced status epilepticus dosed ip after 30 mins of pilocarpine induction; assay type: functional; conditions: 0.5 h
Summary of the method: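 Rat pilocarpine status epilepticus model. Compound is given 30 min after pilocarpine status induction, or after the first stage III seizure. Seizure severity is rated on the Racine scale and scored as protection or no protection. Doses of 50, 75 and 100 mg/kg were used, with 7, 6 and 7 rats respectively. ED50 was derived by probit analysis.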

Rattus norvegicus [11] = experiment: Anticonvulsant activity in ip dosed albino Sprague-Dawley rat assessed as protection against pilocarpine-induced status epilepticus; assay type: functional
Summary of the method: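 Rat pilocarpine-induced status model: drug was given either at the first stage III seizure (time 0) or 30 min after status induction, […]. Seizure severity was scored on the Racine scale as protection or no protection. Time 0 used 12, 25, 50 and 100 mg/kg with 8 rats per dose. The 30 min arm used 50, 75 and 100 mg/kg with 7, 6 and 7 rats. ED50 was calculated.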

Rattus norvegicus [12] = experiment: Neurotoxicity in albino Sprague-Dawley rat at 50 mg/kg, po; assay type: toxicity, organism-based; parameters: dose 50 mg/kg, route oral; conditions: in vivo
Summary of the method: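 Neurotoxicity was scored in male Sprague-Dawley albino rats (100-150 g) dosed orally with a suspension in 0.5% methylcellulose. The read-out was the fraction of animals showing neurotoxicity (minimal motor impairment).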

Rattus norvegicus [13] = experiment: Anticonvulsant activity in albino Sprague-Dawley rat assessed as protection against maximal electroshock-induced seizures at 50 mg/kg, po after 2 hrs; assay type: functional
Summary of the method: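 Adult male Sprague-Dawley albino rats (100-150 g) dosed orally with compound suspended in 0.5% methylcellulose (0.04 mL per 10 g). Maximal electroshock challenge at the stated time. Protection is scored in 25% steps as the fraction of animals protected, with neurotoxicity recorded in parallel.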

Mus musculus [14] = experiment: Anticonvulsant activity in CF1 albino mouse assessed as protection against 44 mA-current-induced seizure at 25 mg/kg, ip by 6Hz psychomotor seizure test; assay type: functional, organism-based; parameters: dose 25 mg/kg
Summary of the method: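 6 Hz psychomotor seizure test in male CF no. 1 mice, with compound given ip as a 0.5% methylcellulose suspension. Groups of 8 animals per dose. The 32 mA test used 25, 70 and 130 mg/kg; the 44 mA test used 25, 50, 75 and 100 mg/kg. ED50 and 95% confidence interval were obtained by probit analysis.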

Mus musculus [15] = experiment: Teratogenic effect in VPA-induced SWV mouse assessed as number of fetuses with neural tube deffects at 336 mg/kg, ip administered on morning of day 8 of gestation; assay type: toxicity, organism-based; parameters: dose 336 mg/kg, route intraperitoneal; conditions: in vivo; summary of the method: as §5
Mus musculus [16] = experiment: Anticonvulsant activity in ip dosed CF1 albino mouse assessed as protection against 44 mA-current-induced seizure by 6Hz psychomotor seizure test; assay type: functional; summary of the method: as §4
Mus musculus [17] = experiment: Anticonvulsant activity in CF1 albino mouse assessed as protection against scMet-induced seizures at 300 mg/kg, ip after 0.5 hrs; assay type: functional, organism-based; parameters: dose 300 mg/kg; summary of the method: as §1
Mus musculus [18] = species: Mus musculus; experiment: Protective index, ratio of TD50 for CF1 albino mouse to ED50 for scMet-induced CF1 albino seizure mouse model; assay type: functional
Summary of the method: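 Ratio of TD50 to ED50 (MES or scMet) in male CF no. 1 mice (18-25 g) given ip doses in 0.5% methylcellulose. TD50 comes from minimal motor impairment: the dose was varied until four points lay between no impairment and all animals impaired. Both TD50 and ED50 were derived by probit analysis with 95% confidence intervals.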

Rattus norvegicus [19] = experiment: Anticonvulsant activity in albino Sprague-Dawley rat assessed as protection against scMet-induced seizures at 50 mg/kg, po after 4 hrs; assay type: functional; summary of the method: as §3
Mus musculus [20] = experiment: Anticonvulsant activity in CF1 albino mouse assessed as protection against maximal electroshock-induced seizures at 30 mg/kg, ip after 4 hrs; assay type: functional, organism-based; parameters: dose 30 mg/kg
Summary of the method: (§6)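 Adult male CF no. 1 albino mice (18-25 g). Test compound suspended in 0.5% methylcellulose and given intraperitoneally at 0.01 mL/g body weight. Maximal electroshock challenge at the stated time. Read-out is the number of animals protected over the number tested; neurotoxicity is scored in parallel.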

Mus musculus [21] = experiment: Anticonvulsant activity in CF1 albino mouse assessed as protection against maximal electroshock-induced seizures at 100 mg/kg, ip after 4 hrs; assay type: functional, organism-based; parameters: dose 100 mg/kg; summary of the method: as §6
Mus musculus [22] = experiment: Anticonvulsant activity in ip dosed CF1 albino mouse assessed as protection against maximal electroshock-induced seizures; assay type: functional
Summary of the method: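 Male CF no. 1 albino mice (18-25 g) were dosed ip in 0.5% methylcellulose and tested by maximal electroshock. Doses were varied to give 3-4 points between 0% and 100% protection. ED50 with 95% confidence interval came from probit analysis.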

Mus musculus [23] = experiment: Teratogenic effect in SWV mouse assessed as number of implants at 671 mg/kg, ip administered on morning of day 8 of gestation; assay type: toxicity, organism-based; parameters: dose 671 mg/kg, route intraperitoneal; conditions: in vivo; summary of the method: as §5

How did the Activity (Mus musculus [1]) turn out when CC1(C)C(C)(C)C1(F)C(N)=O was run?
The Activity was “Non-toxic”.

What about the Activity (Mus musculus [2]) of the same molecule?
Its Activity is “Non-toxic”.

What about the Activity (Rattus norvegicus [3]) of the same molecule?
The Activity was 75%.

And the ED50 (Mus musculus [4])?
The ED50 was 57 mg/kg.

What about the Activity (Mus musculus [5]) of the same molecule?
The Activity was “Non-toxic”.

What about the Activity (Mus musculus [6]) of the same molecule?
The Activity was 0.

And the Activity (Rattus norvegicus [7])?
Its Activity is 75%.

What about the ED50 (Rattus norvegicus [8]) of the same molecule?
Its ED50 is greater than 100 mg/kg.

And the Activity (Mus musculus [9])?
The Activity was “Active”.

What about the ED50 (Rattus norvegicus [10]) of the same molecule?
The ED50 was 80 mg/kg.

What about the ED50 (Rattus norvegicus [11]) of the same molecule?
The ED50 was 23 mg/kg.

And the Activity (Rattus norvegicus [12])?
The Activity was “Not Active”.

What about the Activity (Rattus norvegicus [13]) of the same molecule?
Its Activity is “inactive”.

What about the Activity (Mus musculus [14]) of the same molecule?
The Activity was “inactive”.

And the Activity (Mus musculus [15])?
The Activity was 0.

And the ED50 (Mus musculus [16])?
The ED50 was 59 mg/kg.

What about the Activity (Mus musculus [17]) of the same molecule?
Its Activity is “Toxic”.

And the PI (Mus musculus [18])?
Its PI is 3.2.

And the Activity (Rattus norvegicus [19])?
Its Activity is 50%.

What about the Activity (Mus musculus [20]) of the same molecule?
The Activity was “Non-toxic”.

And the Activity (Mus musculus [21])?
The Activity was “Non-toxic”.

And the ED50 (Mus musculus [22])?
The ED50 was greater than 200 mg/kg.

What about the Activity (Mus musculus [23]) of the same molecule?
Its Activity is 55.
